# Laboratory results as given in ChEMBL document CHEMBL1926593, “Studies on the synthesis and antibacterial activity of 3,6-disubstituted 1,2,4-triazolo[3,4-b]1,3,4-thiadiazoles” (2012).
# Active and inactive are the calls of the source. The calls are words filed in the database; no cut-off is given here.
# How the values were obtained:
# Bacillus subtilis [1] = experiment: Antibacterial activity against drug-sensitive Bacillus subtilis ATCC 6633 by broth microdilution method; assay type: functional
# How it was run: (§1)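 Broth microdilution per CLSI recommendation. MIC is the lowest concentration with no visible growth. MBC is the lowest concentration giving >99.9% reduction in CFU of the initial inoculum. Ampicillin, cefuroxime and vancomycin served as reference agents.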
# Staphylococcus aureus [2] = experiment: Ratio of MBC to MIC for methicillin-resistant Staphylococcus aureus ATCC 14001; assay type: functional
# How it was run: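 Broth microdilution following CLSI recommendations. MIC was the lowest concentration with no visible growth. MBC was the lowest concentration giving a >99.9% reduction in CFU relative to the initial inoculum. The ratio was taken from these two values.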
# Bacillus cereus [3] = experiment: Antibacterial activity against drug-sensitive Bacillus cereus ATCC 10876 by broth microdilution method; assay type: functional; how it was run: as §1
# Staphylococcus aureus [4] = experiment: Antibacterial activity against methicillin-resistant Staphylococcus aureus ATCC 14001 by broth microdilution method; assay type: functional
# How it was run: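 Broth microdilution following CLSI recommendations. MIC was read as the lowest concentration giving no visible growth. Ampicillin, cefuroxime and vancomycin were the reference antibacterials.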
# Staphylococcus aureus [5] = experiment: Antibacterial activity against drug-sensitive Staphylococcus aureus ATCC 25923 by broth microdilution method; assay type: functional; how it was run: as §1
# Micrococcus luteus = experiment: Antibacterial activity against drug-sensitive Micrococcus luteus ATCC 10240 by broth microdilution method; assay type: functional; how it was run: as §1
# [6] = system: Staphylococcus epidermidis; experiment: Antibacterial activity against drug-sensitive Staphylococcus epidermidis ATCC 12228 by broth microdilution method; assay type: functional; how it was run: as §1
# Staphylococcus aureus [7] = experiment: Antibacterial activity against drug-sensitive Staphylococcus aureus ATCC 6538 by broth microdilution method; assay type: functional; how it was run: as §1
# Pseudomonas aeruginosa = experiment: Antibacterial activity against drug-sensitive Pseudomonas aeruginosa ATCC 9027 by broth microdilution method; assay type: functional, organism-based; how it was run: as §1
# Bacillus cereus [8] = experiment: Ratio of cefuroxime MIC to compound MIC for drug-sensitive Bacillus cereus ATCC 10876 by broth microdilution method; assay type: functional
# Bacillus subtilis [9] = experiment: Ratio of ampicillin MIC to compound MIC for drug-sensitive Bacillus subtilis ATCC 6633 by broth microdilution method; assay type: functional
# Escherichia coli = experiment: Antibacterial activity against drug-sensitive Escherichia coli ATCC 25922 by broth microdilution method; assay type: functional, organism-based; how it was run: as §1
# Bacillus cereus [10] = experiment: Ratio of ampicillin MIC to compound MIC for drug-sensitive Bacillus cereus ATCC 10876 by broth microdilution method; assay type: functional
# Klebsiella pneumoniae = experiment: Antibacterial activity against drug-sensitive Klebsiella pneumoniae ATCC 13883 by broth microdilution method; assay type: functional, organism-based; how it was run: as §1
# Proteus mirabilis = experiment: Antibacterial activity against drug-sensitive Proteus mirabilis ATCC 12453 by broth microdilution method; assay type: functional, organism-based; how it was run: as §1
Structure (SMILES),MBC (Bacillus subtilis [1]) [µg/mL],MIC (Bacillus subtilis [1]) [µg/mL],Ratio (Staphylococcus aureus [2]),MBC (Bacillus cereus [3]) [µg/mL],MIC (Bacillus cereus [3]) [µg/mL],MBC (Staphylococcus aureus [4]) [µg/mL],MIC (Staphylococcus aureus [4]) [µg/mL],MBC (Staphylococcus aureus [5]) [µg/mL],MIC (Staphylococcus aureus [5]) [µg/mL],MBC (Micrococcus luteus) [µg/mL],MIC (Micrococcus luteus) [µg/mL],MBC [6] [µg/mL],MIC [6] [µg/mL],MBC (Staphylococcus aureus [7]) [µg/mL],MIC (Staphylococcus aureus [7]) [µg/mL],Activity (Pseudomonas aeruginosa),Activity (Escherichia coli),Ratio (Bacillus cereus [10]),Activity (Klebsiella pneumoniae),Activity (Proteus mirabilis),other results
CN[C@H](CC(C)C)C(=O)N[C@H]1C(=O)N[C@@H](CC(N)=O)C(=O)N[C@H]2C(=O)N[C@H]3C(=O)N[C@H](C(=O)N[C@H](C(=O)O)c4cc(O)cc(O)c4-c4cc3ccc4O)[C@H](O)c3ccc(c(Cl)c3)Oc3cc2cc(c3O[C@@H]2O[C@H](CO)[C@@H](O)[C@H](O)[C@H]2O[C@H]2C[C@](C)(N)[C@H](O)[C@H](C)O2)Oc2ccc(cc2Cl)[C@H]1O [VANCOMYCIN],0.49,0.25,4,31.2,0.98,3.91,0.98,7.81,0.98,0.49,0.25,1.95,0.98,1.95,0.49,,,,,,
CO/N=C(\C(=O)N[C@@H]1C(=O)N2C(C(=O)O)=C(COC(N)=O)CS[C@H]12)c1ccco1 [CEFUROXIME],,15.6,,,31.2,,,,0.49,,0.98,,0.24,,0.98,,,,,,
Brc1ccc(Nc2nn3c(-c4ccccc4)nnc3s2)cc1,1.91,0.98,8,15.6,15.6,62.5,7.81,31.2,0.98,7.81,3.91,0.98,0.49,125,15.6,inactive,inactive,4,inactive,inactive,Ratio (Bacillus cereus [8]): 2; Ratio (Bacillus subtilis [9]): 16
Clc1ccc(Nc2nn3c(-c4ccccc4Cl)nnc3s2)cc1,15.6,3.91,32,3.91,3.91,62.5,1.95,31.2,15.6,15.6,7.81,15.6,3.91,15.6,15.6,inactive,inactive,16,inactive,inactive,Ratio (Bacillus cereus [8]): 8; Ratio (Bacillus subtilis [9]): 4
Clc1cccc(-c2nnc3sc(Nc4ccc(Br)cc4)nn23)c1,1.95,1.95,128,31.2,15.6,125,0.98,31.2,0.98,3.91,3.91,3.91,0.98,31.2,0.49,inactive,inactive,4,inactive,inactive,Ratio (Bacillus cereus [8]): 2
Clc1ccc(Nc2nn3c(-c4ccc(Cl)cc4)nnc3s2)cc1,7.81,3.91,8,31.2,7.81,62.5,7.81,62.5,3.91,31.2,15.6,15.6,3.91,62.5,0.98,inactive,inactive,8,inactive,inactive,Ratio (Bacillus subtilis [9]): 4
Clc1ccc(-c2nnc3sc(Nc4ccc(Br)cc4)nn23)cc1,1.95,1.95,16,15.6,15.6,125,7.81,31.2,1.95,15.6,15.6,1.95,1.95,31.2,0.98,inactive,inactive,4,inactive,inactive,Ratio (Bacillus cereus [8]): 2; Ratio (Bacillus subtilis [9]): 8
Clc1ccc(Nc2nn3c(-c4ccccc4)nnc3s2)cc1,7.81,1.95,32,15.6,15.6,62.5,1.95,31.2,3.91,15.6,7.81,3.91,0.98,31.2,15.6,inactive,inactive,4,inactive,inactive,Ratio (Bacillus cereus [8]): 2; Ratio (Bacillus subtilis [9]): 8
CC1(C)S[C@@H]2[C@H](NC(=O)[C@H](N)c3ccccc3)C(=O)N2[C@H]1C(=O)O [AMPICILLIN],,,,,62.5,,,,,,,,,,,,,,,,
Clc1ccccc1-c1nnc2sc(Nc3ccc(Br)cc3)nn12,15.6,1.95,8,15.6,7.81,15.6,1.95,15.6,1.95,7.81,7.81,3.91,0.98,62.5,7.81,inactive,inactive,8,inactive,inactive,Ratio (Bacillus subtilis [9]): 8
Clc1ccc(Nc2nn3c(-c4cccc(Cl)c4)nnc3s2)cc1,1.95,1.95,64,15.6,7.81,62.5,0.98,31.2,1.95,3.91,3.91,3.91,0.98,31.2,0.49,inactive,inactive,8,inactive,inactive,Ratio (Bacillus cereus [8]): 4; Ratio (Bacillus subtilis [9]): 8
